Source: ChEMBL document CHEMBL5154669, “G-Quadruplex DNA as a Target in Pathogenic Bacteria: Efficacy of an Extended Naphthalene Diimide Ligand and Its Mode of Action” (J Med Chem, 2022)

Columns and labels:
[1] = system: Bacillus cereus; assay: Antibacterial activity against Bacillus cereus ATCC 10987 assessed as inhibition of bacterial growth incubated for 20 hrs by CLSI based broth microdilution method; type: functional
How it was run: (§1)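 Broth microdilution in cation-adjusted Mueller-Hinton broth following CLSI guidelines. DMSO stocks were at 10 mM; compounds were twofold serially diluted over 128 to 2 μM. The inoculum was at 5 × 10⁵, prepared from colonies grown 20 h at 37 °C and adjusted to 0.5 McFarland. Plates ran 20 h at 37 °C with OD600 read-out. MIC was the lowest concentration inhibiting visible growth, in triplicate.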

[2] = system: DNA; assay: Stabilization of Escherichia coli in G-quadruplex DNA GGT GGG GAG GGG TAA GGG G assessed as melting temperature at 10 uM incubated for 16 hrs by […]; type: nucleic-acid assay
How it was run: (§2)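 Readout was CD melting, not FRET: 2.5 μM oligonucleotide in 10 mM lithium cacodylate pH 7.4 with KCl set per sequence (initial Tm 60-70 °C). Annealed 95 °C 5 min, cooled to room temperature over 4 h, then ligand 10 μM (4 equiv) equilibrated 16 h at 20 °C. Ellipticity at 260 nm tracked every 0.1 °C, 20-95 °C at 5 °C/min; Tm by van't Hoff two-state fit.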

[3] = Toxicity against Galleria mellonella assessed as survival at 5 to 128 mg/kg measured after 5 days; type: organism-based; details: in vivo, dose 5-128 mg/kg, time 5 day, read-out: Activity
How it was run: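 For uninfected larvae, 20 per treatment, 10 µL was injected into the hemocoel through the last left proleg to give 8, 16, 32, 64 or 128 mg/kg. NaCl 0.9% served as the negative control. Larvae were held at 37 °C for 5 d, with mortality recorded daily.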

[4] = system: Escherichia coli; assay: Antimicrobial activity against Escherichia coli LMG 8223 assessed as inhibition of bacterial growth in presence of D11 incubated for 20 hrs; details: LMG 8223, 20 h
[5] = system: Enterococcus faecalis; assay: Antibacterial activity against Enterococcus faecalis V583 assessed as inhibition of bacterial growth incubated for 20 hrs by CLSI based broth microdilution method; type: functional; how it was run: as §1
[6] = system: Acinetobacter baumannii; assay: Bacteriostatic activity against Acinetobacter baumannii LMG 01041 assessed as inhibition of bacterial growth; type: functional
How it was run: (§3)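 A standard MIC plate (128–2 μM, cMHB, 20 h, 37 °C) was read at OD600. Each well then seeded at 10% a fresh compound-free cMHB plate, grown another 20 h at 37 °C and read at OD600. No growth at the same concentration in both plates counted as bactericidal. Growth above the MIC counted as bacteriostatic. Done in triplicate.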

[7] = system: DNA; assay: Stabilization of Staphylococcus aureus in G-quadruplex DNA GGGTTTGGGGCGGCGGTTGG assessed as change in melting temperature at 10 uM incubated for 16 hrs by FRET method; type: nucleic-acid assay; details: in the assay text read “by CD melting method” for “by FRET method”
[8] = system: Salmonella enterica; assay: Antimicrobial activity against Salmonella enterica LMG 07233 assessed as inhibition of bacterial growth in presence of D11 incubated for 20 hrs; details: LMG 07233, 20 h
[9] = system: Enterobacter cloacae; assay: Antibacterial activity against Enterobacter cloacae LMG 02783 assessed as inhibition of bacterial growth incubated for 20 hrs by CLSI based broth microdilution method; type: functional; how it was run: as §1
[10] = system: Staphylococcus aureus; assay: Antibacterial activity against Staphylococcus aureus LMG 8224 assessed as inhibition of bacterial growth incubated for 20 hrs by CLSI based broth microdilution method; type: functional; how it was run: as §1
[11] = system: Enterococcus faecalis; assay: Bacteriostatic activity against Enterococcus faecalis V583 assessed as inhibition of bacterial growth; type: functional; how it was run: as §3
[12] = system: Staphylococcus aureus; assay: Bacteriostatic activity against Staphylococcus aureus LMG 8224 assessed as inhibition of bacterial growth; type: functional; how it was run: as §3
[13] = system: Enterobacter cloacae; assay: Antimicrobial activity against Enterobacter cloacae LMG 02783 assessed as inhibition of bacterial growth in presence of D11 incubated for 20 hrs; details: LMG 02783, 20 h
[14] = system: Enterococcus faecalis; assay: Antibacterial activity against Enterococcus faecalis LMG 16216 assessed as inhibition of bacterial growth incubated for 20 hrs by CLSI based broth microdilution method; type: functional; how it was run: as §1
[15] = system: Klebsiella aerogenes; assay: Antimicrobial activity against Enterobacter aerogenes LMG 02094 assessed as inhibition of bacterial growth in presence of D11 incubated for 20 hrs; details: LMG 02094, 20 h
[16] = system: Staphylococcus aureus; assay: Antimicrobial activity against Staphylococcus aureus LMG 8224 assessed as inhibition of bacterial growth in presence of D11 incubated for 20 hrs; details: LMG 8224, 20 h
[17] = system: Enterococcus faecalis; assay: Antimicrobial activity against Enterococcus faecalis V583 assessed as inhibition of bacterial growth in presence of D11 incubated for 20 hrs; details: V583, 20 h
[18] = system: Bacillus cereus; assay: Bacteriostatic activity against Bacillus cereus ATCC 10987 assessed as inhibition of bacterial growth; type: functional; how it was run: as §3
[19] = system: DNA; assay: Stabilization of Staphylococcus aureus in G-quadruplex DNA GGA AGG AGG GGT GAC AGG G assessed as change in melting temperature at 10 uM incubated for 16 hrs by […]; type: nucleic-acid assay; how it was run: as §2
[20] = system: Klebsiella pneumoniae; assay: Antimicrobial activity against Klebsiella pneumoniae LMG 20218 assessed as inhibition of bacterial growth in presence of D11 incubated for 20 hrs; details: LMG 20218, 20 h
[21] = system: Staphylococcus aureus; assay: Antibacterial activity against Staphylococcus aureus LMG 10147 assessed as inhibition of bacterial growth incubated for 20 hrs by CLSI based broth microdilution method; type: functional; how it was run: as §1
[22] = system: Enterococcus faecium; assay: Antimicrobial activity against Enterococcus faecium LMG 16003 assessed as inhibition of bacterial growth in presence of D11 incubated for 20 hrs; details: LMG 16003, 20 h
[23] = system: Salmonella enterica; assay: Antibacterial activity against Salmonella enterica LMG 07233 assessed as inhibition of bacterial growth incubated for 20 hrs by CLSI based broth microdilution method; type: functional; how it was run: as §1
[24] = system: DNA; assay: Stabilization of Staphylococcus aureus in G-quadruplex DNA GGA AGG AGG GGT GAC AGG G assessed as melting temperature at 10 uM incubated for 16 hrs […]; type: nucleic-acid assay; how it was run: as §2
[25] = system: DNA; assay: Stabilization of Staphylococcus aureus in G-quadruplex DNA GGGTTTGGGGCGGCGGTTGG assessed as melting temperature at 10 uM incubated for 16 hrs by […]; type: nucleic-acid assay; how it was run: as §2
[26] = system: Klebsiella aerogenes; assay: Bacteriostatic activity against Enterobacter aerogenes LMG 02094 assessed as inhibition of bacterial growth; type: functional; how it was run: as §3
[27] = system: Klebsiella aerogenes; assay: Antibacterial activity against Enterobacter aerogenes LMG 02094 assessed as inhibition of bacterial growth incubated for 20 hrs by CLSI based broth microdilution method; type: functional; how it was run: as §1
[28] = system: DNA; assay: Stabilization of Escherichia coli in G-quadruplex DNA GGG GGA GGA GGA CGG GGG assessed as change in melting temperature at 10 uM incubated for 16 hrs by FRET method; type: nucleic-acid assay; details: in the assay text read “by CD melting method” for “by FRET method”; how it was run: as §2
[29] = system: Salmonella enterica; assay: Bacteriostatic activity against Salmonella enterica LMG 07233 assessed as inhibition of bacterial growth; type: functional; how it was run: as §3

Which MIC [1] does the source give for `CN(C)CCCn1c(=O)c2ccc3c(=O)n(CCCN(C)C)c(=O)c4c5[nH]c6ccccc6[nH]c5c(c1=O)c2c34.O=C(O)C(F)(F)F.O=C(O)C(F)(F)F` here?
The MIC was 8 µM.

And the Tm [2]?
Its Tm is 91 °C.

And the survival at 120 h [3]?
The survival at 120 h was 65%.

What about the MIC [4] of the same compound?
Its MIC is < 0.5 µM.

What about the MIC [5] of the same compound?
Its MIC is 4 µM.

What about the MIC [6] of the same compound?
The MIC was 128 µM.

And the ΔTm [7]?
The ΔTm was > 35.6 °C.

And the MIC [8]?
The MIC was < 0.5 µM.

What about the MIC [9] of the same compound?
Its MIC is 8 µM.

And the MIC [10]?
The MIC was 16 µM.

And the MIC [11]?
Its MIC is 64 µM.

What about the MIC [12] of the same compound?
The MIC was 128 µM.

What about the MIC [13] of the same compound?
Its MIC is 8 µM.

What about the MIC [14] of the same compound?
The MIC was 4 µM.

And the MIC [15]?
Its MIC is 8 µM.

What about the MIC [16] of the same compound?
The MIC was 16 µM.

And the MIC [17]?
Its MIC is 4 µM.

What about the MIC [18] of the same compound?
The MIC was 64 µM.

What about the ΔTm [19] of the same compound?
The ΔTm was > 30.8 °C.

What about the MIC [20] of the same compound?
The MIC was 16 µM.

What about the MIC [21] of the same compound?
The MIC was 16 µM.

And the MIC [22]?
The MIC was 4 µM.

What about the MIC [23] of the same compound?
Its MIC is 64 µM.

What about the Tm [24] of the same compound?
The Tm was > 95 °C.

What about the Tm [25] of the same compound?
The Tm was > 95 °C.

And the MIC [26]?
Its MIC is > 128 µM.

And the MIC [27]?
Its MIC is 32 µM.

And the ΔTm [28]?
Its ΔTm is > 24.8 °C.

What about the MIC [29] of the same compound?
Its MIC is 128 µM.
